Reference: ChEMBL document CHEMBL1629684, “Effects of ravuconazole treatment on parasite load and immune response in dogs experimentally infected with Trypanosoma cruzi” (Antimicrob Agents Chemother, 2010)
Active and inactive are the calls of the source.

Experiments:
Trypanosoma cruzi [1] = experiment: Antimicrobial activity against Trypanosoma cruzi Berenice-78 infected in mongrel dog assessed as suppression of microbial proliferation at 12 mg/kg, po BID started 12 to 22 days postinfection measured after 1 day; assay type: functional, organism-based; design: dose 12 mg/kg
Procedure, shortened: (§1)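 Mongrel dogs, 4 months old, dewormed and vaccinated, were inoculated with 2.0 × 10^3 bloodstream trypomastigotes/kg. Oral b.i.d. (q12h) dosing began 12 to 22 days postinfection, once parasitemia appeared. Dosing ran 90 days at 12 mg/kg and 60 days at 7 mg/kg, with 5 dogs per group. Parasitemia was read by fresh-blood examination of marginal ear vein blood from day 10 of infection until parasites were undetectable.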

Canis familiaris [2] = experiment: Immunostimulatory activity in mongrel dog infected with Trypanosoma cruzi Berenice-78 assessed as production of antibody IgG at 12 mg/kg, po BID for 90 days measured after 6 months by ELISA; assay type: functional, organism-based; design: dose 12 mg/kg; settings: Canis lupus familiaris
Procedure, shortened: (§2)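 Serum was taken before inoculation and then monthly until 6 months posttreatment, and stored at −80°C. ELISA plates were coated with alkaline extract of Y-strain parasites grown to exponential phase in LIT medium. Bound total IgG or IgG2 was detected with peroxidase-labeled anti-dog conjugates and read at 490 nm. Cutoff was the mean absorbance of 10 uninfected dogs plus 2 SD.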

Trypanosoma cruzi [3] = experiment: Antimicrobial activity against Trypanosoma cruzi Y infected in mongrel dog assessed as parasite level in blood of dog at 7 mg/kg, po BID started 12 to 22 days postinfection measured after 30 days by PCR analysis; assay type: functional
Procedure, shortened: (§3)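 Blood PCR for T. cruzi on treated dogs (n = 5 per group) at 1 and 6 months posttreatment. Each reaction took 2 μl blood DNA template in Tris-HCl pH 9.0, 75 mM KCl, 3.5 mM MgCl2 and 0.2 mM dNTPs. Cycling was 95°C 5 min, then 2 cycles annealing at 30°C, 33 cycles at 40°C, and 72°C 5 min. Products were run on 6% polyacrylamide and silver stained. Reported as rate of positive animals.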

Trypanosoma cruzi [4] = experiment: Antimicrobial activity against Trypanosoma cruzi Y infected in mongrel dog assessed as survival of dog at 7 mg/kg, po BID started 12 to 22 days postinfection measured after 1 day; assay type: functional
Procedure, shortened: (§4)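 Four-month-old mongrel dogs (five per group) received 2.0 × 10^3 Y or Berenice-78 bloodstream trypomastigotes/kg. Oral dosing began 12–22 days postinfection, when parasitemia was detected by fresh blood examination: 12 mg/kg q12h for 90 days, or 7 mg/kg q12h for 60 days. Ear-vein blood was checked from day 10. Mortality was expressed as the cumulative percentage of dead animals.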

Canis familiaris [5] = experiment: Immunostimulatory activity in mongrel dog infected with Trypanosoma cruzi Berenice-78 assessed as production of antibody IgG at 12 mg/kg, po BID for 90 days measured up to 30 days by ELISA; assay type: functional, organism-based; design: dose 12 mg/kg; settings: Canis lupus familiaris; procedure, shortened: as §2
Trypanosoma cruzi [6] = experiment: Antimicrobial activity against Trypanosoma cruzi Berenice-78 infected in mongrel dog assessed as survival of dog at 12 mg/kg, po BID started 12 to 22 days postinfection measured after 1 day; assay type: functional; procedure, shortened: as §4
Canis familiaris [7] = experiment: Immunostimulatory activity in mongrel dog infected with Trypanosoma cruzi Berenice-78 assessed as production of antibody IgG2 at 7 mg/kg, po BID for 90 days measured after 6 months by ELISA; assay type: functional, organism-based; design: dose 7 mg/kg; settings: Canis lupus familiaris, in the assay text read “for 60 days” for “for 90 days”; procedure, shortened: as §2
Trypanosoma cruzi [8] = experiment: Antitrypanosomal activity against Trypanosoma cruzi Y infected in mongrel dog assessed as reduction in INFgamma production in right atrium at 7 mg/kg, po BID after 180 days by semiquantitative RT-PCR; settings: Cardiac atrium
Canis familiaris [9] = experiment: Immunostimulatory activity in mongrel dog infected with Trypanosoma cruzi Berenice-78 assessed as production of antibody IgG2 at 7 mg/kg, po BID for 90 days measured up to 30 days by ELISA; assay type: functional, organism-based; design: dose 7 mg/kg; settings: Canis lupus familiaris; procedure, shortened: as §2
Canis familiaris [10] = experiment: Immunostimulatory activity in mongrel dog infected with Trypanosoma cruzi Y assessed as production of antibody IgG at 7 mg/kg, po BID for 90 days measured after 6 months by ELISA; assay type: functional, organism-based; design: dose 7 mg/kg; settings: Canis lupus familiaris, in the assay text read “for 60 days” for “for 90 days”; procedure, shortened: as §2
Canis familiaris [11] = experiment: Immunostimulatory activity in mongrel dog infected with Trypanosoma cruzi Y assessed as production of antibody IgG2 at 12 mg/kg, po BID for 90 days measured after 6 months by ELISA; assay type: functional, organism-based; design: dose 12 mg/kg; settings: Canis lupus familiaris; procedure, shortened: as §2
Canis familiaris [12] = experiment: Immunostimulatory activity in mongrel dog infected with Trypanosoma cruzi Berenice-78 assessed as production of antibody IgG at 7 mg/kg, po BID for 90 days measured up to 30 days by ELISA; assay type: functional, organism-based; design: dose 7 mg/kg; settings: Canis lupus familiaris; procedure, shortened: as §2
Trypanosoma cruzi [13] = experiment: Antimicrobial activity against Trypanosoma cruzi Berenice-78 infected in mongrel dog assessed as parasite level in blood of dog at 7 mg/kg, po BID started 12 to 22 days postinfection measured after 30 days by PCR analysis; assay type: functional; procedure, shortened: as §3
Canis familiaris [14] = experiment: Immunostimulatory activity in mongrel dog infected with Trypanosoma cruzi Y assessed as production of antibody IgG at 12 mg/kg, po BID for 90 days measured after 6 months by ELISA; assay type: functional, organism-based; design: dose 12 mg/kg; settings: Canis lupus familiaris; procedure, shortened: as §2
Canis familiaris [15] = experiment: Toxicity in mongrel dog infected with Trypanosoma cruzi Berenice-78 assessed as weight loss at 7 mg/kg, po BID for 90 days started 12 to 22 days postinfection measured after 6 months; assay type: organism-based, Canis lupus familiaris; design: dose 7 mg/kg, route oral; settings: in vivo, 4383 h
Procedure, shortened: (§5)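 Body weight gain, in kg, was recorded for infected dogs 1 day and 6 months after the end of oral b.i.d. treatment. Treated animals were compared with infected untreated and noninfected control groups.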

Canis familiaris [16] = experiment: Immunostimulatory activity in mongrel dog infected with Trypanosoma cruzi Berenice-78 assessed as production of antibody IgG2 at 12 mg/kg, po BID for 90 days measured after 6 months by ELISA; assay type: functional, organism-based; design: dose 12 mg/kg; settings: Canis lupus familiaris; procedure, shortened: as §2
Trypanosoma cruzi [17] = experiment: Antimicrobial activity against Trypanosoma cruzi Y infected in mongrel dog assessed as suppression of microbial proliferation at 12 mg/kg, po BID started 12 to 22 days postinfection measured after 1 day; assay type: functional, organism-based; design: dose 12 mg/kg; procedure, shortened: as §1
Trypanosoma cruzi [18] = experiment: Antimicrobial activity against Trypanosoma cruzi Berenice-78 infected in mongrel dog assessed as suppression of microbial proliferation at 7 mg/kg, po BID started 12 to 22 days postinfection measured after 1 day; assay type: functional, organism-based; design: dose 7 mg/kg; procedure, shortened: as §1
Trypanosoma cruzi [19] = experiment: Antitrypanosomal activity against Trypanosoma cruzi Y infected in mongrel dog assessed as reduction in IL10 production in right atrium at 7 mg/kg, po BID after 180 days by semiquantitative RT-PCR; settings: Cardiac atrium
Canis familiaris [20] = experiment: Immunostimulatory activity in mongrel dog infected with Trypanosoma cruzi Y assessed as production of antibody IgG2 at 7 mg/kg, po BID for 90 days measured after 6 months by ELISA; assay type: functional, organism-based; design: dose 7 mg/kg; settings: Canis lupus familiaris, in the assay text read “for 60 days” for “for 90 days”; procedure, shortened: as §2
Canis familiaris [21] = experiment: Toxicity in mongrel dog infected with Trypanosoma cruzi Berenice-78 assessed as weight loss at 12 mg/kg, po BID for 90 days started 12 to 22 days postinfection measured after 6 months; assay type: organism-based, Canis lupus familiaris; design: dose 12 mg/kg, route oral; settings: in vivo, 4383 h; procedure, shortened: as §5
Trypanosoma cruzi [22] = experiment: Antimicrobial activity against Trypanosoma cruzi Y infected in mongrel dog assessed as suppression of microbial proliferation at 7 mg/kg, po BID started 12 to 22 days postinfection measured after 1 day; assay type: functional, organism-based; design: dose 7 mg/kg; procedure, shortened: as §1
Canis familiaris [23] = experiment: Immunostimulatory activity in mongrel dog infected with Trypanosoma cruzi Berenice-78 assessed as production of antibody IgG at 7 mg/kg, po BID for 90 days measured after 6 months by ELISA; assay type: functional, organism-based; design: dose 7 mg/kg; settings: Canis lupus familiaris; procedure, shortened: as §2
Canis familiaris [24] = experiment: Toxicity in mongrel dog infected with Trypanosoma cruzi Berenice-78 assessed as weight loss at 7 mg/kg, po BID for 90 days started 12 to 22 days postinfection measured after 1 day; assay type: organism-based, Canis lupus familiaris; design: dose 7 mg/kg, route oral; settings: in vivo, 24 h; procedure, shortened: as §5
Canis familiaris [25] = experiment: Toxicity in mongrel dog infected with Trypanosoma cruzi Y assessed as weight loss at 7 mg/kg, po BID for 90 days started 12 to 22 days postinfection measured after 6 months; assay type: organism-based, Canis lupus familiaris; design: dose 7 mg/kg, route oral; settings: in vivo, 4383 h; procedure, shortened: as §5
Trypanosoma cruzi [26] = experiment: Antitrypanosomal activity against Trypanosoma cruzi Y infected in mongrel dog assessed as reduction in INFgamma production in right atrium at 7 mg/kg, po BID after 180 days by semiquantitative RT-PCR; assay type: functional, organism-based; design: dose 7 mg/kg; settings: Cardiac atrium
Procedure, shortened: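 Dogs were euthanized 6 months after the end of treatment. RNA was extracted from the right atrium with acid guanidinium thiocyanate-phenol-chloroform. One microgram was DNase treated and reverse transcribed with oligo(dT) for 1 h at 42°C. IFN-γ or IL-10 cDNA was amplified with 1.5 mM MgCl2: 94°C 5 min, n cycles of 94/57/72°C, final extension 72°C 6 min. Expression was scored semiquantitatively against infected untreated and noninfected dogs.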

Canis familiaris [27] = experiment: Toxicity in mongrel dog infected with Trypanosoma cruzi Y assessed as weight loss at 12 mg/kg, po BID for 90 days started 12 to 22 days postinfection measured after 6 months; assay type: organism-based, Canis lupus familiaris; design: dose 12 mg/kg, route oral; settings: in vivo, 4383 h; procedure, shortened: as §5
Trypanosoma cruzi [28] = experiment: Antimicrobial activity against Trypanosoma cruzi Berenice-78 infected in mongrel dog assessed as survival of dog at 7 mg/kg, po BID started 12 to 22 days postinfection measured after 1 day; assay type: functional; procedure, shortened: as §4
Canis familiaris [29] = experiment: Immunostimulatory activity in mongrel dog infected with Trypanosoma cruzi Berenice-78 assessed as production of antibody IgG2 at 12 mg/kg, po BID for 90 days measured up to 30 days by ELISA; assay type: functional, organism-based; design: dose 12 mg/kg; settings: Canis lupus familiaris; procedure, shortened: as §2
Canis familiaris [30] = experiment: Toxicity in mongrel dog infected with Trypanosoma cruzi Berenice-78 assessed as weight loss at 12 mg/kg, po BID for 90 days started 12 to 22 days postinfection measured after 1 day; assay type: organism-based, Canis lupus familiaris; design: dose 12 mg/kg, route oral; settings: in vivo, 24 h; procedure, shortened: as §5
Trypanosoma cruzi [31] = experiment: Antimicrobial activity against Trypanosoma cruzi Y infected in mongrel dog assessed as survival of dog at 12 mg/kg, po BID started 12 to 22 days postinfection measured after 1 day; assay type: functional; procedure, shortened: as §4

Measured: Activity

O=C(Cn1ccnc1[N+](=O)[O-])NCc1ccccc1 [BENZNIDAZOLE]
0%: Trypanosoma cruzi [3] | Trypanosoma cruzi [13]
Toxic: Canis familiaris [24] | Canis familiaris [30]
inactive: Trypanosoma cruzi [1] Non-toxic | Trypanosoma cruzi [17] Non-toxic | Trypanosoma cruzi [18] Non-toxic | Trypanosoma cruzi [22] Non-toxic
Non-toxic: Canis familiaris [15] | Canis familiaris [21] | Canis familiaris [25] | Canis familiaris [27]
100%: Trypanosoma cruzi [4] | Trypanosoma cruzi [6] | Trypanosoma cruzi [28] | Trypanosoma cruzi [31]
active: all other assays above
